Data taken from ChEMBL document CHEMBL3228012, “Actinomycin D oxazinones as improved antitumor agents” (1979).
Converted amounts (≈) assume the structure as drawn. The source made the active and inactive calls. No cut-off for these calls is given here. Starred links: 1 amine or outer side, 2 acyl side, 3 side chain; linkers in the order of their positions; H or OH if unused. Positions of bridges follow the written chain, without caps; N, C: chain ends. Non-standard residues stand in square brackets, D forms with d. Residues, ends and D or L forms follow the SMILES beside them. Chains are numbered I, II in the order given. Actinocin(1to9) = Cc1c2oc3c(C)ccc(C(=O)[*:2])c3nc-2c(C(=O)[*:1])c(N)c1=O; NMeV = CN[C@H](C(=O)O)C(C)C; Sar = CNCC(=O)O

Assays:
[1] = system: P388; experiment: Antitumor activity against mouse P388 cells allografted in mouse BDF1 mouse assessed as increase in survival >50 days at 150 ug/kg, ip for 4 days
[2] = system: CCRF-CEM; experiment: Antitumor activity against human CCRF-CEM cells assessed as growth inhibition after 48 hrs; format: functional; conditions: read-out: ID50 (the source's name)
Method in brief: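 Human leukemic lymphoblasts were grown in continuous spinner suspension culture. Compounds were exposed for 48 h. ID50 was taken as the concentration in ng/mL giving 50% growth inhibition.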

[3] = system: Calf thymus DNA; experiment: Binding affinity to calf thymus DNA in 0.15 M NaCl-0.01 M sodium phosphate buffer at pH 7.3 at 37 degC incubated for 5 mins; format: nucleic-acid assay; conditions: Bos taurus
Method in brief: (§1)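 Compounds were mixed with calf thymus DNA, and binding was monitored by difference absorption spectra with and without DNA. Binding to DNA was judged from a bathochromic shift of λmax with hypochromicity.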

[4] = system: Calf thymus DNA; experiment: Binding affinity to calf thymus DNA in 0.15 M NaCl-0.01 M phosphate buffer at pH 7.3 at 37 degC incubated for 30 mins; conditions: Bos taurus
[5] = system: P388; experiment: Antitumor activity against mouse P388 cells allografted in mouse BDF1 mouse assessed as increase in survival time of mouse at 150 ug/kg, ip for 4 days relative to untreated control; conditions: 96 h
[6] = system: Calf thymus DNA; experiment: Binding affinity to calf thymus DNA in 0.15 M NaCl-0.01 M sodium phosphate buffer at pH 7.3 at 37 degC incubated for 30 mins; format: nucleic-acid assay; conditions: Bos taurus
Method in brief: as §1

[7] = system: Calf thymus DNA; experiment: Binding affinity to calf thymus DNA in 0.01 M phosphate buffer at pH 7 at 20 degC incubated for 5 mins; format: nucleic-acid assay; conditions: Bos taurus
Method in brief: as §1

[8] = system: P388; experiment: Antitumor activity against mouse P388 cells allografted in mouse BDF1 mouse assessed as increase in survival >50 days at 75 ug/kg, ip for 4 days
[9] = system: P388; experiment: Antitumor activity against mouse P388 cells allografted in mouse BDF1 mouse assessed as increase in survival >50 days at 50 ug/kg, ip for 4 days
[10] = system: P388; experiment: Antitumor activity against mouse P388 cells allografted in mouse BDF1 mouse assessed as increase in survival time of mouse at 50 ug/kg, ip for 4 days relative to untreated control; conditions: 96 h
[11] = system: P388; experiment: Antitumor activity against mouse P388 cells allografted in mouse BDF1 mouse assessed as increase in survival time of mouse at 75 ug/kg, ip for 4 days relative to untreated control; conditions: 96 h
[12] = system: P388; experiment: Antitumor activity against mouse P388 cells allografted in mouse BDF1 mouse assessed as survival time of mouse at 75 ug/kg, ip for 4 days (reference value: 11.5 days)
[13] = system: P388; experiment: Antitumor activity against mouse P388 cells allografted in mouse BDF1 mouse assessed as survival time of mouse at 50 ug/kg, ip for 4 days (reference value: 11.5 days)
[14] = system: P388; experiment: Antitumor activity against mouse P388 cells allografted in mouse BDF1 mouse assessed as survival time of mouse at 150 ug/kg, ip for 4 days (reference value: 11.5 days)
[15] = system: P388; experiment: Antitumor activity against mouse P388 cells allografted in mouse BDF1 mouse assessed as increase in survival time of mouse at 300 ug/kg, ip for 4 days relative to untreated control; conditions: 96 h
[16] = system: P388; experiment: Antitumor activity against mouse P388 cells allografted in mouse BDF1 mouse assessed as increase in survival >50 days at 300 ug/kg, ip for 4 days
[17] = system: P388; experiment: Antitumor activity against mouse P388 cells allografted in mouse BDF1 mouse assessed as survival time of mouse at 300 ug/kg, ip for 4 days (reference value: 11.5 days)
[18] = system: P388; experiment: Antitumor activity against mouse P388 cells allografted in mouse BDF1 mouse assessed as complete suppression of tumor on day 307 at 150 ug/kg, ip for 4 days

For `Cc1ccc(C(=O)N[C@@H]2C(=O)N[C@H](C(C)C)C(=O)N3CCC[C@H]3C(=O)N(C)CC(=O)N(C)[C@@H](C(C)C)C(=O)O[C@@H]2C)c2c1Oc1c(c(C(=O)N[C@@H]3C(=O)N[C@H](C(C)C)C(=O)N4CCC[C@H]4C(=O)N(C)CC(=O)N(C)[C@@H](C(C)C)C(=O)O[C@@H]3C)c3nc(CC(=O)O)c(=O)oc3c1C)N2`, the Activity [1] was “inactive”, the IC50 [2] was 0.012 µg/mL (≈ 8.87 nM) and the Activity [3] was “inactive”. For the same compound, the Activity [4] was “Active”, the Percent increase in survival time vs untreated control at 0.15 mg/kg [5] was 140% and the Activity [6] was “Active”. For the same compound, the Activity [7] was “inactive”.
`Cc1c2oc3c(C)ccc(C(=O)N[C@@H]4C(=O)N[C@H](C(C)C)C(=O)N5CCC[C@H]5C(=O)N(C)CC(=O)N(C)[C@@H](C(C)C)C(=O)O[C@@H]4C)c3nc-2c(C(=O)N[C@@H]2C(=O)N[C@H](C(C)C)C(=O)N3CCC[C@H]3C(=O)N(C)CC(=O)N(C)[C@@H](C(C)C)C(=O)O[C@@H]2C)c(N)c1=O` [DACTINOMYCIN] (I: T[dV]P[Sar][NMeV] / II: T[dV]P[Sar][NMeV]; ester I:1-I:C, II:1-II:C; linker I:N-II:N via Actinocin(1to9)) was tested, and the Activity [1] was “inactive”, the Activity [8] was “inactive” and the IC50 [2] was 0.01 µg/mL (≈ 7.97 nM). The Activity [9] was “inactive”, the survival at 0.05 mg/kg [10] was 141% and the survival at 0.075 mg/kg [11] was 149%. For the same compound, the MST [12] was 30 days, the survival at 0.15 mg/kg [5] was -31% and the MST [13] was 28 days. For the same compound, the MST [14] was 8 days.
With `Cc1ccc(C(=O)N[C@@H]2C(=O)N[C@H](C(C)C)C(=O)N3CCC[C@H]3C(=O)N(C)CC(=O)N(C)[C@@H](C(C)C)C(=O)O[C@@H]2C)c2c1Oc1c(c(C(=O)N[C@@H]3C(=O)N[C@H](C(C)C)C(=O)N4CCC[C@H]4C(=O)N(C)CC(=O)N(C)[C@@H](C(C)C)C(=O)O[C@@H]3C)c3nc(CCC(=O)O)c(=O)oc3c1C)N2` the survival at 0.3 mg/kg [15] was 159%, the IC50 [2] was 0.028 µg/mL (≈ 20.5 nM) and the Activity [3] was “inactive”. For the same compound, the Activity [4] was “Active”, the Activity [6] was “Active” and the Activity [7] was “inactive”. For the same compound, the Activity [16] was “inactive”.
In the case of `Cc1ccc(C(=O)N[C@@H]2C(=O)N[C@H](C(C)C)C(=O)N3CCC[C@H]3C(=O)N(C)CC(=O)N(C)[C@@H](C(C)C)C(=O)O[C@@H]2C)c2c1Oc1c(c(C(=O)N[C@@H]3C(=O)N[C@H](C(C)C)C(=O)N4CCC[C@H]4C(=O)N(C)CC(=O)N(C)[C@@H](C(C)C)C(=O)O[C@@H]3C)c3nc(C)c(=O)oc3c1C)N2`, the Activity [1] is reported as “inactive”, the IC50 [2] is reported as 0.012 µg/mL (≈ 9.16 nM) and the Activity [3] is reported as “inactive”. The Activity [4] was “Active”, the Percent increase in survival time vs untreated control at 0.15 mg/kg [5] was 155% and the Activity [6] was “Active”. The Activity [7] was “inactive”.
In the case of `Cc1ccc(C(=O)N[C@@H]2C(=O)N[C@H](C(C)C)C(=O)N3CCC[C@H]3C(=O)N(C)CC(=O)N(C)[C@@H](C(C)C)C(=O)O[C@@H]2C)c2c1Oc1c(c(C(=O)N[C@@H]3C(=O)N[C@H](C(C)C)C(=O)N4CCC[C@H]4C(=O)N(C)CC(=O)N(C)[C@@H](C(C)C)C(=O)O[C@@H]3C)c3ncc(=O)oc3c1C)N2`, the Activity [1] is reported as “inactive”, the IC50 [2] is reported as 0.024 µg/mL (≈ 18.5 nM) and the Activity [3] is reported as “inactive”. The Activity [4] was “Active”, the Percent increase in survival time vs untreated control at 0.15 mg/kg [5] was 169% and the Activity [6] was “Active”. For the same compound, the Activity [7] was “inactive”.
With `CCc1nc2c(C(=O)N[C@@H]3C(=O)N[C@H](C(C)C)C(=O)N4CCC[C@H]4C(=O)N(C)CC(=O)N(C)[C@@H](C(C)C)C(=O)O[C@@H]3C)c3c(c(C)c2oc1=O)Oc1c(C)ccc(C(=O)N[C@@H]2C(=O)N[C@H](C(C)C)C(=O)N4CCC[C@H]4C(=O)N(C)CC(=O)N(C)[C@@H](C(C)C)C(=O)O[C@@H]2C)c1N3` the Activity [8] was “inactive”, the survival at 0.3 mg/kg [15] was 126% and the IC50 [2] was 0.012 µg/mL (≈ 9.07 nM). The Activity [3] was “inactive”, the survival at 0.075 mg/kg [11] was 152% and the MST [17] was 26 days. The MST [12] was 29 days, the Activity [4] was “Active” and the Activity [18] was “Active”. For the same compound, the Percent increase in survival time vs untreated control at 0.15 mg/kg [5] was 204%, the Activity [6] was “Active” and the Activity [7] was “inactive”. The Activity [16] was “inactive” and the MST [14] was 35 days.
